Our source for the IC50 values is ChEMBL document CHEMBL1141019, “New cyclic tetrapeptides from Nonomuraea sp. TA-0426 that inhibit glycine transporter type 1 (GlyT1)” (Bioorg Med Chem Lett, 2008).

Residues, ends and D or L forms follow the SMILES beside them.

The test system of this experiment is T98G. As to the kind of experiment: Inhibition of [3H]glycine uptake in human T98G cells. The format is functional, cell-based. In a few lines:
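T98G cells (2 × 10⁴ cells/well) plated, held 24 h at 37 °C in humidified incubator; washed, then exposed at room temperature to 250 nM [³H]-glycine plus test sample for 15 min. Cells washed, lysed in 0.5 M NaOH, radioactivity read by scintillation counting. IC50 from nonlinear regression curve fit; means of two experiments.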
As for `CN(CC[C@@H](Oc1ccc(-c2ccccc2)cc1)c1ccc(F)cc1)CC(=O)O`, the IC50 came to 4.8 nM. On to `CC[C@H](C)[C@@H]1NC(=O)[C@H](Cc2cn(OC)c3ccccc23)NC(=O)[C@H](CCCCC(C)=O)NC(=O)[C@H]2CCCCN2C1=O`, for which half-maximal inhibition (IC50) required 71.8 nM. As for `CC[C@H](C)[C@@H]1NC(=O)[C@H](Cc2ccccc2)NC(=O)[C@H]([C@H](C)[C@@H](C)O)NC(=O)[C@H](C(C)C)NC1=O`, the figure is 5.5 nM. `CC[C@H](C)[C@@H]1NC(=O)[C@H](C(C)C)NC(=O)[C@H](Cc2ccccc2)NC(=O)[C@H]([C@H](C)[C@@H](C)O)NC1=O`: the IC50 was 5 nM. In the case of `CC(C)[C@@H]1NC(=O)[C@H](Cc2ccccc2)NC(=O)[C@H]([C@H](C)[C@@H](C)O)NC(=O)[C@H](C(C)C)NC1=O` it was 4 nM; in that of `CC[C@H](C)[C@@H]1NC(=O)[C@H](Cc2ccccc2)NC(=O)[C@H]([C@H](CS(=O)(=O)O)C(C)=O)NC(=O)[C@H]([C@@H](C)CC)NC1=O`, 12.5 nM. `CC[C@H](C)[C@@H]1NC(=O)[C@H](Cc2ccccc2)NC(=O)[C@H]([C@H](C)[C@@H](C)O)NC(=O)[C@H]([C@@H](C)CC)NC1=O` had an IC50 of 3.5 nM. For the compound `CC[C@H](C)[C@H](N)C(=O)N[C@H](C(=O)N[C@H](C(=O)N[C@@H](Cc1ccccc1)C(=O)O)[C@@H](C)CC)[C@@H](C)CC` (H-IIIF-OH), the IC50 is 16400 nM.

`CC[C@H](C)[C@@H]1NC(=O)[C@H](Cc2ccccc2)NC(=O)[C@H]([C@@H](C)CC)NC(=O)[C@H]([C@@H](C)CC)NC1=O` (cyclo(FIII)): the IC50 amounted to 21.2 nM.

With `CC[C@H](C)[C@@H]1NC(=O)[C@H](Cc2ccccc2)NC(=O)[C@H]([C@@H](C)CC)NC(=O)[C@H]([C@@H](C)CC)NC(=O)[C@H]([C@@H](C)CC)NC1=O` (cyclo(FIIII)), the IC50 was 655 nM. `CC[C@H](C)[C@@H]1NC(=O)[C@H](Cc2ccccc2)NC(=O)[C@H]([C@@H](C)CC)NC(=O)[C@H]([C@@H](C)CC)NC(=O)[C@H]([C@@H](C)CC)NC(=O)[C@H]([C@@H](C)CC)NC1=O` (cyclo(FIIIII)) showed a 50% inhibitory concentration (IC50) of 1680 nM.

What is called IC50 is the concentration that gives 50% inhibition. Read a low IC50 as higher potency.
